Bioassay records (PubChem)
Shown is part of a subset that was picked to be rich in hits.
BasE inh = blocks the Acinetobacter baumannii siderophore enzyme BasE; purified BasE, fluorescence polarization binding displacement; inhibition, % (test concentration not listed); 0.1% of 84,000 active; AID 485350; in the data active = inhibition above about 25%, passing the limit was not always enough;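 also: 0% = negative plate control signal and 100% = positive plate control signal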
LANA-nucl inh = inhibitors of KSHV LANA binding to nucleosomes; FITC-LANA1-23 / chicken nucleosome fluorescence polarization; hits give low values; z-score (no concentration beside the values); 0.3% of 51,000 active;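 active = both repeat wells score below -2 in polarization z-score versus plate sample wells, excluding overly bright wells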
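Assay system: FITC-LANA peptide and chicken nucleosomes; input: 240 nM purified chicken nucleosomes (480 nM peptide binding sites), final; also added: 50 nM FITC-LANA1-23 probe; medium: TEN-BT buffer, pH 7.5; doses: pin-transferred compound, 100 nL; times: 10–45 min, room temperature; technique: fluorescence polarization; replication: duplicates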
* marks the source's active call; other numbers are inactive results; . = no result given.

SMILES	BasE inh	LANA-nucl inh
O=C(c1ccc(O)cc1)c1ccc(O)cc1O	31.3*	0.208
Cn1c(=O)c(=O)n(C)c2cc(S(=O)(=O)CCC(=O)N3CCOc4ccccc43)ccc21	0.3	1.14
CC(=O)Nc1ccc(-c2nc3cc(C)ccc3o2)cc1	0.5	-0.911
CCCCOc1ccc(-c2nnc(-c3ccco3)n2-c2ccccc2)cc1	1.9	-1.38
Cc1ccnc(SCC(=O)N2CCc3ccccc3C2)n1	39.5*	.
COc1cccc(C(=O)NCCc2cc3ccc(OC)cc3[nH]c2=O)c1	-6.1	0.267
O=C(c1cnn(C(=O)CN2c3cccc4cccc(c34)S2(=O)=O)c1)c1ccccc1O	0.5	.
N=C1/C(=C\c2cn(CCOc3ccccc3Cl)c3ccccc23)C(=O)N=C2SC=NN12	-18.5	-3.43*
NS(=O)(=O)c1ccc(N2CCOCC2)c(C(=O)O)c1	1.1	.
O=C1c2ccncc2C(=O)N1CNc1ccccc1	1.9	-1.18
C/C(N)=C(/C#N)C(=O)CSc1cccc(C(F)(F)F)c1	-0.6	.
N#C/C(=C\c1ccc(-c2cccc(Cl)c2)o1)C(N)=O	-3.6	-0.339
